Measured values from ChEMBL document CHEMBL2346606, “Inhibitors of the TAM subfamily of tyrosine kinases: synthesis and biological evaluation” (Eur J Med Chem, 2013).

How the values were obtained:
[1] = Growth inhibition of African green monkey Vero cells at 10 uM after 72 hrs by […] assay relative to control; format: cell-based; conditions: chlorocebus sabaeus, read-out: GI
Procedure, shortened: (§1)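 KB and Vero cells were grown in D-MEM with 10% FCS and antibiotics under 5% CO2, plated, then dosed 24 h later at 10^-5 M from DMSO (controls 1% DMSO). After 72 h, MTS was added for 3 h at 37 °C and A490 read. Inhibition = (1 − OD treated/OD control) × 100, in triplicate.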

MCF7 = experiment: Growth inhibition of human MCF7 cells at 10 uM after 72 hrs by […] assay relative to control; format: functional; conditions: MCF7, 72 h, read-out: GI
Procedure, shortened: (§2)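 HT29, MCF7 and PC-3 cells were grown in RPMI, plated, and treated 24 h later with compound in DMSO at 10^-5 M (DMSO controls, 1% final). After 72 h exposure, MTS reagent was added for 3 h at 37 °C and absorbance read at 490 nm. Proliferation inhibition = [1 − OD treated/OD control] × 100, triplicate experiments.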

PC-3 = experiment: Growth inhibition of human PC3 cells at 10 uM after 72 hrs by […] assay relative to control; format: functional; conditions: PC-3, 72 h, read-out: GI; procedure, shortened: as §2
HT-29 = experiment: Growth inhibition of human HT-29 cells at 10 uM after 72 hrs by […] assay relative to control; format: functional; conditions: HT-29, 72 h, read-out: GI; procedure, shortened: as §2
KB = experiment: Growth inhibition of human KB cells at 10 uM after 72 hrs by […] relative to control; format: functional; conditions: read-out: GI; procedure, shortened: as §1

CCN(CC)CCNC(=O)c1c(C)[nH]c(/C=C2\C(=O)Nc3ccc(F)cc32)c1C [SUNITINIB]
< 10%: inhibition at 72 h, 10 µM [1] | inhibition of growth at 10 µM (MCF7) | inhibition of growth at 10 µM (PC-3) | inhibition of growth at 10 µM (HT-29) | inhibition of growth at 10 µM (KB)

O=C(Nc1ccc(Nc2ncnc3[nH]cnc23)cc1)c1cccn(-c2cccc(F)c2)c1=O
< 10%: inhibition at 72 h, 10 µM [1] | inhibition of growth at 10 µM (MCF7) | inhibition of growth at 10 µM (PC-3) | inhibition of growth at 10 µM (HT-29) | inhibition of growth at 10 µM (KB)

COc1ccccc1C(=O)Nc1cccc(-c2nc3c(Nc4ccc(F)cc4)ncnc3[nH]2)c1
< 10%: inhibition at 72 h, 10 µM [1] | inhibition of growth at 10 µM (MCF7) | inhibition of growth at 10 µM (PC-3) | inhibition of growth at 10 µM (HT-29) | inhibition of growth at 10 µM (KB)

COc1ncccc1C(=O)Nc1cccc(-c2nc3c(Nc4ccccc4)ncnc3[nH]2)c1
< 10%: inhibition at 72 h, 10 µM [1] | inhibition of growth at 10 µM (MCF7) | inhibition of growth at 10 µM (PC-3) | inhibition of growth at 10 µM (HT-29) | inhibition of growth at 10 µM (KB)

COc1ccccc1C(=O)Nc1cccc(-c2ncnc3[nH]cnc23)c1
< 10%: inhibition at 72 h, 10 µM [1] | inhibition of growth at 10 µM (MCF7) | inhibition of growth at 10 µM (PC-3) | inhibition of growth at 10 µM (HT-29) | inhibition of growth at 10 µM (KB)

O=C(Nc1ccc(Nc2ncnc3[nH]cnc23)cc1)c1cccnc1F
< 10%: inhibition at 72 h, 10 µM [1] | inhibition of growth at 10 µM (MCF7) | inhibition of growth at 10 µM (PC-3) | inhibition of growth at 10 µM (HT-29) | inhibition of growth at 10 µM (KB)

COc1ncccc1C(=O)Nc1ccc(Nc2ncnc3[nH]cnc23)c(F)c1
< 10%: inhibition at 72 h, 10 µM [1] | inhibition of growth at 10 µM (MCF7) | inhibition of growth at 10 µM (PC-3) | inhibition of growth at 10 µM (HT-29) | inhibition of growth at 10 µM (KB)

Cc1cc(C(=O)Nc2ccc(Nc3ncnc4[nH]cnc34)c(F)c2)ccc1Br
< 10%: inhibition at 72 h, 10 µM [1] | inhibition of growth at 10 µM (MCF7) | inhibition of growth at 10 µM (PC-3) | inhibition of growth at 10 µM (HT-29) | inhibition of growth at 10 µM (KB)

Cc1cc(C(=O)Nc2cccc(-c3nc4c(Nc5cccc(F)c5)ncnc4[nH]3)c2)ccc1Br
< 10%: inhibition at 72 h, 10 µM [1] | inhibition of growth at 10 µM (MCF7) | inhibition of growth at 10 µM (PC-3) | inhibition of growth at 10 µM (HT-29) | inhibition of growth at 10 µM (KB)

O=C(Nc1cccc(-c2nc3c(Nc4cccc(C(F)(F)F)c4)ncnc3[nH]2)c1)c1ccccc1F
< 10%: inhibition at 72 h, 10 µM [1] | inhibition of growth at 10 µM (MCF7) | inhibition of growth at 10 µM (PC-3) | inhibition of growth at 10 µM (HT-29) | inhibition of growth at 10 µM (KB)

O=C(Nc1cccc(-c2ncnc3[nH]cnc23)c1)c1cccn(-c2ccc(F)cc2)c1=O
< 10%: inhibition at 72 h, 10 µM [1] | inhibition of growth at 10 µM (MCF7) | inhibition of growth at 10 µM (PC-3) | inhibition of growth at 10 µM (HT-29) | inhibition of growth at 10 µM (KB)

O=C(Nc1ccc(Nc2ncnc3[nH]cnc23)c(F)c1)c1ccccc1F
< 10%: inhibition at 72 h, 10 µM [1] | inhibition of growth at 10 µM (MCF7) | inhibition of growth at 10 µM (PC-3) | inhibition of growth at 10 µM (HT-29) | inhibition of growth at 10 µM (KB)

O=C(Nc1ccc(Nc2ncnc3[nH]cnc23)cc1)c1ccccc1F
< 10%: inhibition at 72 h, 10 µM [1] | inhibition of growth at 10 µM (MCF7) | inhibition of growth at 10 µM (PC-3) | inhibition of growth at 10 µM (HT-29) | inhibition of growth at 10 µM (KB)

O=C(Nc1ccc(Nc2ncnc3[nH]cnc23)c(F)c1)c1cccn(-c2cccc(F)c2)c1=O
< 10%: inhibition at 72 h, 10 µM [1] | inhibition of growth at 10 µM (MCF7) | inhibition of growth at 10 µM (PC-3) | inhibition of growth at 10 µM (HT-29) | inhibition of growth at 10 µM (KB)

O=C(Nc1ccc(Nc2ncnc3[nH]cnc23)c(F)c1)c1cccn(-c2cccc(C(F)(F)F)c2)c1=O
< 10%: inhibition at 72 h, 10 µM [1] | inhibition of growth at 10 µM (MCF7) | inhibition of growth at 10 µM (PC-3) | inhibition of growth at 10 µM (HT-29) | inhibition of growth at 10 µM (KB)

Cc1cc(C(=O)Nc2cccc(-c3nc4c(Nc5cccc(C(F)(F)F)c5)ncnc4[nH]3)c2)ccc1Br
< 10%: inhibition at 72 h, 10 µM [1] | inhibition of growth at 10 µM (MCF7) | inhibition of growth at 10 µM (PC-3) | inhibition of growth at 10 µM (HT-29) | inhibition of growth at 10 µM (KB)

O=C(Nc1ccc(Nc2ncnc3[nH]cnc23)cc1)c1cccn(-c2cccc(C(F)(F)F)c2)c1=O
< 10%: inhibition at 72 h, 10 µM [1] | inhibition of growth at 10 µM (MCF7) | inhibition of growth at 10 µM (PC-3) | inhibition of growth at 10 µM (HT-29) | inhibition of growth at 10 µM (KB)

O=C(Nc1ccc(Nc2ncnc3[nH]cnc23)c(F)c1)c1cccnc1F
< 10%: inhibition at 72 h, 10 µM [1] | inhibition of growth at 10 µM (MCF7) | inhibition of growth at 10 µM (PC-3) | inhibition of growth at 10 µM (HT-29) | inhibition of growth at 10 µM (KB)

O=C(Nc1cccc(-c2ncnc3[nH]cnc23)c1)c1cccn(-c2cccc(C(F)(F)F)c2)c1=O
< 10%: inhibition at 72 h, 10 µM [1] | inhibition of growth at 10 µM (MCF7) | inhibition of growth at 10 µM (PC-3) | inhibition of growth at 10 µM (HT-29) | inhibition of growth at 10 µM (KB)

COc1ccccc1C(=O)Nc1cccc(-c2nc3c(Nc4ccccc4)ncnc3[nH]2)c1
< 10%: inhibition at 72 h, 10 µM [1] | inhibition of growth at 10 µM (MCF7) | inhibition of growth at 10 µM (PC-3) | inhibition of growth at 10 µM (HT-29) | inhibition of growth at 10 µM (KB)

O=C(Nc1cccc(-c2nc3c(Nc4ccc(F)cc4)ncnc3[nH]2)c1)c1ccccc1F
< 10%: inhibition at 72 h, 10 µM [1] | inhibition of growth at 10 µM (MCF7) | inhibition of growth at 10 µM (PC-3) | inhibition of growth at 10 µM (HT-29) | inhibition of growth at 10 µM (KB)

O=C(Nc1cccc(-c2ncnc3[nH]cnc23)c1)c1cccn(-c2cccc(F)c2)c1=O
< 10%: inhibition at 72 h, 10 µM [1] | inhibition of growth at 10 µM (MCF7) | inhibition of growth at 10 µM (PC-3) | inhibition of growth at 10 µM (HT-29) | inhibition of growth at 10 µM (KB)

COc1ncccc1C(=O)Nc1cccc(-c2nc3c(Nc4ccc(F)cc4)ncnc3[nH]2)c1
< 10%: inhibition at 72 h, 10 µM [1] | inhibition of growth at 10 µM (MCF7) | inhibition of growth at 10 µM (PC-3) | inhibition of growth at 10 µM (HT-29) | inhibition of growth at 10 µM (KB)

COc1ncccc1C(=O)Nc1cccc(-c2ncnc3[nH]cnc23)c1
< 10%: inhibition at 72 h, 10 µM [1] | inhibition of growth at 10 µM (MCF7) | inhibition of growth at 10 µM (PC-3) | inhibition of growth at 10 µM (HT-29) | inhibition of growth at 10 µM (KB)

O=C(Nc1cccc(-c2ncnc3[nH]cnc23)c1)c1cccnc1F
< 10%: inhibition at 72 h, 10 µM [1] | inhibition of growth at 10 µM (MCF7) | inhibition of growth at 10 µM (PC-3) | inhibition of growth at 10 µM (HT-29) | inhibition of growth at 10 µM (KB)

COc1ccccc1C(=O)Nc1ccc(Nc2ncnc3[nH]cnc23)c(F)c1
< 10%: inhibition at 72 h, 10 µM [1] | inhibition of growth at 10 µM (MCF7) | inhibition of growth at 10 µM (PC-3) | inhibition of growth at 10 µM (HT-29) | inhibition of growth at 10 µM (KB)

Cc1cc(C(=O)Nc2cccc(-c3nc4c(Nc5ccc(F)cc5)ncnc4[nH]3)c2)ccc1Br
< 10%: inhibition at 72 h, 10 µM [1] | inhibition of growth at 10 µM (MCF7) | inhibition of growth at 10 µM (PC-3) | inhibition of growth at 10 µM (HT-29) | inhibition of growth at 10 µM (KB)

COc1ncccc1C(=O)Nc1ccc(Nc2ncnc3[nH]cnc23)cc1
< 10%: inhibition at 72 h, 10 µM [1] | inhibition of growth at 10 µM (MCF7) | inhibition of growth at 10 µM (PC-3) | inhibition of growth at 10 µM (HT-29) | inhibition of growth at 10 µM (KB)

COc1cc2c(Nc3ccc(Br)cc3F)ncnc2cc1OCC1CCN(C)CC1 [VANDETANIB]
< 10%: inhibition at 72 h, 10 µM [1] | inhibition of growth at 10 µM (MCF7) | inhibition of growth at 10 µM (PC-3) | inhibition of growth at 10 µM (HT-29) | inhibition of growth at 10 µM (KB)

O=C(Nc1ccc(Oc2ncnc3[nH]cnc23)c(F)c1)c1ccccc1F
< 10%: inhibition at 72 h, 10 µM [1] | inhibition of growth at 10 µM (MCF7) | inhibition of growth at 10 µM (PC-3) | inhibition of growth at 10 µM (HT-29) | inhibition of growth at 10 µM (KB)

O=C(Nc1cccc(-c2ncnc3[nH]cnc23)c1)c1cccn(-c2ccc(C(F)(F)F)cc2)c1=O
< 10%: inhibition at 72 h, 10 µM [1] | inhibition of growth at 10 µM (MCF7) | inhibition of growth at 10 µM (PC-3) | inhibition of growth at 10 µM (HT-29) | inhibition of growth at 10 µM (KB)

O=C(Nc1ccc(Nc2ncnc3[nH]cnc23)c(F)c1)c1cccn(-c2ccc(F)cc2)c1=O
< 10%: inhibition at 72 h, 10 µM [1] | inhibition of growth at 10 µM (MCF7) | inhibition of growth at 10 µM (PC-3) | inhibition of growth at 10 µM (HT-29) | inhibition of growth at 10 µM (KB)

O=C(Nc1cccc(-c2nc3c(Nc4ccccc4)ncnc3[nH]2)c1)c1ccccc1F
< 10%: inhibition at 72 h, 10 µM [1] | inhibition of growth at 10 µM (MCF7) | inhibition of growth at 10 µM (PC-3) | inhibition of growth at 10 µM (HT-29) | inhibition of growth at 10 µM (KB)

COc1ncccc1C(=O)Nc1cccc(-c2nc3c(Nc4cccc(F)c4)ncnc3[nH]2)c1
< 10%: inhibition at 72 h, 10 µM [1] | inhibition of growth at 10 µM (MCF7) | inhibition of growth at 10 µM (PC-3) | inhibition of growth at 10 µM (HT-29) | inhibition of growth at 10 µM (KB)

Cc1cc(C(=O)Nc2cccc(-c3ncnc4[nH]cnc34)c2)ccc1Br
< 10%: inhibition at 72 h, 10 µM [1] | inhibition of growth at 10 µM (MCF7) | inhibition of growth at 10 µM (PC-3) | inhibition of growth at 10 µM (HT-29) | inhibition of growth at 10 µM (KB)

O=C(Nc1ccc(Nc2ncnc3[nH]cnc23)c(F)c1)c1cccn(-c2ccc(C(F)(F)F)cc2)c1=O
< 10%: inhibition at 72 h, 10 µM [1] | inhibition of growth at 10 µM (MCF7) | inhibition of growth at 10 µM (PC-3) | inhibition of growth at 10 µM (HT-29) | inhibition of growth at 10 µM (KB)
